From article PMC3653324 (Translational stroke research, 2012)
Like-named read-outs stand apart in the source and are kept apart here. One block for each compound: values may come before it.

Key:
H4IIE cells [1] = type: cell-based; conditions: 24 hr
Caspase 3 = test: CeeTox apoptosis; type: cell-based, rat; conditions: H4IIE cells
P-glycoprotein (PgP) = test: P-glycoprotein; type: cell-based, rat; conditions: H4IIE cells, MTT, 24 hr, single exposure concentration (20 or 50 μM), without CSA
S. typhimurium TA989 = test: Ames test for mutagenicity, frame-shift strain; type: cell-based; conditions: first TA98 column; for TA98+S9: with S9, up to 10 μM; for TA98−S9: without S9, up to 10 μM
CYP1A2 = molecular target: T1, CYP1A2 (Homo sapiens, UniProt P05177); test: Cloe Screen Cytochrome P450 Inhibition assay; type: in vitro ADME
T1 sequence (P05177 1-516): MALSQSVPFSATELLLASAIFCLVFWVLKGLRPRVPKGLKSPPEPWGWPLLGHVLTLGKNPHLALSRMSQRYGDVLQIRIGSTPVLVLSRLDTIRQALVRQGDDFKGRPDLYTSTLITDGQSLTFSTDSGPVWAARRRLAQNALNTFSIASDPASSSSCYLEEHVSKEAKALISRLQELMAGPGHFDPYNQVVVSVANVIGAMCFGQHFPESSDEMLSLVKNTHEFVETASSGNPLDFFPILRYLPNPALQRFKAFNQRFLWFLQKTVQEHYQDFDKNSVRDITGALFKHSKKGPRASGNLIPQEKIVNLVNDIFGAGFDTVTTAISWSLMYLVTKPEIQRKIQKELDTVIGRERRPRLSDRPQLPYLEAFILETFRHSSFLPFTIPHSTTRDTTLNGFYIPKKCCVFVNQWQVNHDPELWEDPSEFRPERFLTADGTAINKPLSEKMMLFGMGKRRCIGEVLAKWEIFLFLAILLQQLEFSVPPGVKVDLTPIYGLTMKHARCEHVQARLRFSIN

CYP2C9 = CYP2C9 (Homo sapiens, UniProt P11712); test: Cloe Screen Cytochrome P450 Inhibition assay; type: in vitro ADME
CYP3A4 = CYP3A4 (Homo sapiens, UniProt P08684); test: Cloe Screen Cytochrome P450 Inhibition assay; type: in vitro ADME
CYP2D6 = CYP2D6 (Homo sapiens, UniProt P10635); test: Cloe Screen Cytochrome P450 Inhibition assay; type: in vitro ADME
How it was run: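 Run blinded. […] Metabolite formation was monitored by LC-MS/MS. IC50 was calculated from the decrease in metabolite formation relative to vehicle control. Quinidine served as positive control inhibitor.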

CYP2C19 = CYP2C19 (Homo sapiens, UniProt P33261); test: Cloe Screen Cytochrome P450 Inhibition assay; type: in vitro ADME
MDR1-MDCK cells = test: BBB penetration; type: in vitro ADME, canine; conditions: classification from Papp A→B and efflux
How it was run: (§1)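 MDCK cells transfected with human MDR1 (P-gp) were grown to a confluent monolayer over 4 days. Test compound was added apically, and A→B transport was followed over 60 min; B→A transport was also measured. Compound on each side was quantified by GC/MS. Papp was calculated for both directions, and efflux ratio = Papp B→A/Papp A→B. High BBB potential: Papp A→B ≥3.0×10⁻⁶ cm/s and efflux <3.0.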

P-glycoprotein (MDR1) = test: BBB penetration; type: in vitro ADME, canine; conditions: dog, MDCK-MDR1
How it was run: as §1

H4IIE cells [2] = test: CeeTox cellular ATP content; conditions: 24 hr
H4IIE cells [3] = test: CeeTox cell mass; conditions: 24 hr
H4IIE cells [4] = test: CeeTox membrane toxicity; conditions: 24 hr, α-GST leakage
[5] = tested on: Intracellular glutathione (GSH); test: CeeTox intracellular glutathione; conditions: H4IIE cells
8-Isoprostane (8-ISO) = test: CeeTox lipid peroxidation measured as 8-isoprostane; conditions: H4IIE cells, 8-ISO score
HT22 cells = test: In vitro ischemia assay; type: cell-based; conditions: Mus musculus, HT-22, read-out: HT22 EC50 (nM)
How it was run: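 Mouse HT22 hippocampal cells were grown in DMEM with 10 % FCS and seeded at 5×10^3 cells/well. Next day, medium was changed to DMEM with 7.5 % dialyzed FCS, and cells were exposed to 20 µM iodoacetic acid with or without varying test compound concentrations for 2 h. Medium was then replaced with compound-containing medium without IAA for 20 h. Viability was read by MTT (5 µg/ml, 4 h, 37 °C), solubilized in DMF/SDS pH 4.7, A570.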

mouse cortical neurons = test: Cortical neuron glutamate excitotoxicity neuroprotection assay; type: cell-based; conditions: tested at 0.1 μM
H4IIE cells [6] = test: CeeTox analysis composite; type: cell-based, rat; conditions: H4IIE cells, 24 hr

CYP2C9, sequence (P11712 whole entry): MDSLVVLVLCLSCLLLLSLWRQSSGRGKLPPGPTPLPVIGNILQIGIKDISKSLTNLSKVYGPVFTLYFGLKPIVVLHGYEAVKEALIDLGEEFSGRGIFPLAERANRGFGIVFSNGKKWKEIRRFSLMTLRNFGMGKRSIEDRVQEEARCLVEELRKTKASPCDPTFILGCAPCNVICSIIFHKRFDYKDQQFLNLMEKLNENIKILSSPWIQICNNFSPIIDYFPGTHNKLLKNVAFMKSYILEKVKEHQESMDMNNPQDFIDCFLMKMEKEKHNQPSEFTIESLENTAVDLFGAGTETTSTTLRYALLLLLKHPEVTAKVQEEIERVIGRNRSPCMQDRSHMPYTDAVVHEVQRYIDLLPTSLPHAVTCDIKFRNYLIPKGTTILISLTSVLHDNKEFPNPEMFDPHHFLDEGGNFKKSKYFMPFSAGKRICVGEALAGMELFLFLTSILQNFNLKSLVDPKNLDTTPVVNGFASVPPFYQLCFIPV
CYP3A4, sequence (P08684 2-503): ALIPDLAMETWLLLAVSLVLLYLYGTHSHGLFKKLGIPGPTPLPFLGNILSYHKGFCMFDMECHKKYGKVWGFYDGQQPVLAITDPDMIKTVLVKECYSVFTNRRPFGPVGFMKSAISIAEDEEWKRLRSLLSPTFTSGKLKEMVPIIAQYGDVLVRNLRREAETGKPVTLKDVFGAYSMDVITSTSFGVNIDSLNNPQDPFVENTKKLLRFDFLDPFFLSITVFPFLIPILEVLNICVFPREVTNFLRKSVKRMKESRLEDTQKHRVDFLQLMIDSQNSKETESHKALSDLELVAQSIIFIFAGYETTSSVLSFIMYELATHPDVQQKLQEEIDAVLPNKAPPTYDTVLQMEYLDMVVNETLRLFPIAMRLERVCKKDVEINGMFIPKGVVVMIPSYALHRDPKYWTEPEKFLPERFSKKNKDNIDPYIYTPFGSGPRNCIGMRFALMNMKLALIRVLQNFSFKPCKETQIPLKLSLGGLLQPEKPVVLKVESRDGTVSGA
CYP2D6, sequence (P10635 whole entry): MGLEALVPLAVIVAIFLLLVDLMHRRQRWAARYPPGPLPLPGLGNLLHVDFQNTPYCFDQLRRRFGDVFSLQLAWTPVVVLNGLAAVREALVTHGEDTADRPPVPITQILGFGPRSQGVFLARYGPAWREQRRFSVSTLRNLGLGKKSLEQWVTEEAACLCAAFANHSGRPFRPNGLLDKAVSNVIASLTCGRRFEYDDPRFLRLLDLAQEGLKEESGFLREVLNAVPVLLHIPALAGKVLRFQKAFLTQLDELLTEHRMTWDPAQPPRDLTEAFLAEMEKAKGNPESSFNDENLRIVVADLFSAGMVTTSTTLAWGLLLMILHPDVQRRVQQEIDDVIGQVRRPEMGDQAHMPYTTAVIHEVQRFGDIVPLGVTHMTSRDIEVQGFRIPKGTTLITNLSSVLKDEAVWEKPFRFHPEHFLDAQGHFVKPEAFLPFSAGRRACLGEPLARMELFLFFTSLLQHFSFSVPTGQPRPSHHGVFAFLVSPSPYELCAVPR
CYP2C19, sequence (P33261 whole entry): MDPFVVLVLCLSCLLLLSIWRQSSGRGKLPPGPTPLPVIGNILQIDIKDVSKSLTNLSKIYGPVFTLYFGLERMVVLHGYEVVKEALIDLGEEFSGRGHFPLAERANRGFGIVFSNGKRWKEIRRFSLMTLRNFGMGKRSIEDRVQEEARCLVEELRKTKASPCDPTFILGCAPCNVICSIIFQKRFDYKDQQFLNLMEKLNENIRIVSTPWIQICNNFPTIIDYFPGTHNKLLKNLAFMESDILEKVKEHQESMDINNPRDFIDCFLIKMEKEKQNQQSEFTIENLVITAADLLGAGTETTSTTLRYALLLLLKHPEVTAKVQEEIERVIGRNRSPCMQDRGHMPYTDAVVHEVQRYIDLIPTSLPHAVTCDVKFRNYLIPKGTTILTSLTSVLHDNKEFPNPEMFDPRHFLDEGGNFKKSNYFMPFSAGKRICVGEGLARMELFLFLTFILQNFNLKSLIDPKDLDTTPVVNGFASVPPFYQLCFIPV

SMILES: CCCc1ccc2oc(-c3ccc(O)c(O)c3)c(O)c(=O)c2c1 [CSMC-13, 6-propyl-3,3',4'-trihydroxy flavone]
- MTT TC50 (H4IIE cells [1]): 83 µM
- Caspase 3 Activity (Index/Dose): dose (Caspase 3; dose at which the index was seen): 100
- Caspase 3 Activity (Index/Dose): index (Caspase 3; index of RFU): 1 (0–200 = 1)
- % Control(Compound) (P-glycoprotein (PgP)): 87.9 % Control
- TA98+S9 (S. typhimurium TA989): Negative (Not mutagenic < 10 μM (NEGATIVE))
- TA98−S9 (S. typhimurium TA989): Negative (Not mutagenic < 10 μM (NEGATIVE))
- IC50 (CYP1A2): > 25 µM
- IC50 (CYP2C9): > 10 µM
- IC50 (CYP3A4): > 10 µM
- IC50 (CYP2D6): > 10 µM
- IC50 (CYP2C19): > 10 µM
- BBB Potential (MDR1-MDCK cells): low
- Papp A→B at 60 min (P-glycoprotein (MDR1)): 0.1 ×10⁻⁶ cm/s
- efflux ratio at 60 min (P-glycoprotein (MDR1)): 1
- ATP TC50 (H4IIE cells [2]): 58 µM
- Cell Mass TC50 (H4IIE cells [3]): 78 µM
- MemTox TC50 (H4IIE cells [4]): >300 µM
- Total GSH TC50 [5]: 252 µM
- Membrane Lipid Peroxidation (8-Isoprostane (8-ISO)): 2 (2 = Concentration related increase with maximum values ≥ 15 pg/mL)

- EC50 (HT22 cells): 4000 nM
- BBB Potential (MDR1-MDCK cells): low
- Papp A→B at 60 min (P-glycoprotein (MDR1)): 2.96 ×10⁻⁶ cm/s
- efflux ratio at 60 min (P-glycoprotein (MDR1)): 0.7
SMILES: O=c1c(O)c(-c2ccc(O)c(O)c2)oc2cc(O)ccc12 [Fisetin, 3,3',4',7-tetrahydroxyflavone, reference compound]
- Neuroprotection of mouse cortical neurons against glutamate (mouse cortical neurons): did not confer neuroprotection

SMILES: O=c1c(O)c(-c2ccc(O)c(O)c2)oc2c1ccc1ccccc12 [CSMC-6, 3,3',4'-trihydroxy alpha-naphthoflavone]
- MTT TC50 (H4IIE cells [1]): 71 µM
- % Control(Compound) (P-glycoprotein (PgP)): 68.3 % Control
- minimum TC50 (H4IIE cells [6]; lowest of the CeeTox endpoints): 71 µM
- TC50 for all general toxicity measures (range over endpoints) (H4IIE cells [6]; range across CeeTox endpoints): 71 to 282 µM
- TA98+S9 (S. typhimurium TA989): Negative (Not mutagenic < 10 μM (NEGATIVE))
- TA98−S9 (S. typhimurium TA989): Negative (Not mutagenic < 10 μM (NEGATIVE))
- IC50 (CYP2C9; read-out: CYP2C9 IC50, human liver microsomes, substrate Tolbutamide): > 10 µM
- IC50 (CYP3A4; read-out: CYP3A4 IC50, human liver microsomes, substrate head: Mephenytoin): > 10 µM
- IC50 (CYP2D6; read-out: CYP2D6 IC50, human liver microsomes, substrate DextroM): > 10 µM
- IC50 (CYP2C19; read-out: CYP2C19 IC50, human liver microsomes, substrate head: Midazolam): > 10 µM
- ATP TC50 (H4IIE cells [2]): 81 µM
- Cell Mass TC50 (H4IIE cells [3]): 80 µM
- MemTox TC50 (H4IIE cells [4]): 282 µM
- Total GSH TC50 [5]: 87 µM
- Membrane Lipid Peroxidation (8-Isoprostane (8-ISO)): 0
